Reference: ChEMBL document CHEMBL1138779, “Antitumor agents. 234. Design, synthesis, and biological evaluation of novel 4beta-[(4' '-benzamido)-amino]-4'-o-demethyl-epipodophyllotoxin derivatives” (2004)
Converted amounts (≈) assume the structure as drawn. “And” between values parts separate entries of the source, which are not always exact repeats. Equal entries are not always repeated.

Columns and labels:
KB [1] = experiment: Ratio of ED50 for KB-7d cells to that of KB cells; type: functional, Homo sapiens
Summary of the method: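 Relative resistance (fold) taken as ED50 against KB-7d divided by ED50 against KB. Both values come from 3-day drug exposure, with ED50 interpolated from dose–response data as the concentration reducing cell number by 50%.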

KB [2] = experiment: Dose required for reduction in human nasopharyngeal KB-7d cancer cells after 3 days incubation; type: functional; conditions: 72 h, read-out: ED50 (the source's name)
Summary of the method: (§1)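 Cells grown at 37 °C, humidified 5% CO2, in RPMI-1640 with 25 mM HEPES, […], 10% (v/v) FBS and 100 µg/mL kanamycin. Drug exposure for 3 days. ED50 (concentration giving 50% reduction in cell number) interpolated from dose–response data. Triplicate tests, variation no more than 5%; independent ED50 determinations varied no more than 30%.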

KB [3] = experiment: Dose required to cause reduction in human nasopharyngeal KB cancer cells after 3 days incubation; type: functional; conditions: 72 h, read-out: ED50 (the source's name); summary of the method: as §1
[4] = molecular target: T1, DNA topoisomerase II (Homo sapiens) (UniProt P11388+Q02880); experiment: Percentage of protein-linked DNA breaks in KB cells by [3H]thymidine incorporation; type: functional, cell-based; set-up: concentration or dose not given beside the values
Summary of the method: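 KB cells labelled overnight with 0.5 µCi/mL [methyl-3H]thymidine ([…]), chased 2 h, then treated in duplicate with compound at 10 µg/mL for 1 h. Protein-associated DNA breaks measured as potassium–SDS precipitable radioactivity. Values expressed relative to VP-16 control set at 100%.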

PC-3 = experiment: Dose required for reduction in human prostate PC-3 cancer cells after 3 days incubation; type: functional; conditions: PC-3, 72 h, read-out: ED50 (the source's name); summary of the method: as §1
1A9/ptx-10 = experiment: Dose required for reduction in paclitaxel resistant human ovarian 1A9-PTX10 cancer cells after 3 days incubation; type: functional; conditions: 1A9/ptx-10, 72 h, read-out: ED50 (the source's name); summary of the method: as §1
U-87 MG = experiment: Dose required for reduction in human glioblastoma U-87-MG cancer cells after 3 days incubation; type: functional, U-87MG ATCC; conditions: 72 h, read-out: ED50 (the source's name); summary of the method: as §1
KB [5] = experiment: Dose required for reduction in camptothecin resistant human nasopharyngeal KB cancer cells after 3 days incubation; type: functional; conditions: 72 h, read-out: ED50 (the source's name); summary of the method: as §1
KB [6] = experiment: Dose required for reduction in etoposide resistant human nasopharyngeal KB-7d cancer cells after 3 days incubation; type: functional; conditions: 72 h, read-out: ED50 (the source's name); summary of the method: as §1
KB [7] = experiment: Dose required for reduction in vincristine resistant human nasopharyngeal KB-VIN cancer cells after 3 days incubation; type: functional; conditions: 72 h, read-out: ED50 (the source's name); summary of the method: as §1
A549 = experiment: Dose required for reduction in human lung A549 cancer cells after 3 days incubation; type: functional; conditions: A549, 72 h, read-out: ED50 (the source's name); summary of the method: as §1
MCF7 = experiment: Dose required for reduction in human breast MCF-7 cancer cells after 3 day incubation; type: functional; conditions: MCF7, 72 h, read-out: ED50 (the source's name); summary of the method: as §1
CAKI-1 = experiment: Dose required for reduction in human renal CAKI-1 cancer cells after 3 days incubation; type: functional; conditions: CAKI-1, 72 h, read-out: ED50 (the source's name); summary of the method: as §1
HCT-8 = experiment: Dose required for reduction in human ileocecal HCT-8 cancer cells after 3 day incubation; type: functional; conditions: HCT-8, 72 h, read-out: ED50 (the source's name); summary of the method: as §1
1A9 = experiment: Dose required to cause reduction in human ovarian 1A9 cancer cells after 3 days incubation; type: functional; conditions: 1A9, 72 h, read-out: ED50 (the source's name); summary of the method: as §1
[8] = molecular target: T1, DNA topoisomerase II (Homo sapiens); experiment: Percentage of protein-linked DNA breaks in KB cells by [3H]thymidine incorporation at 5 ug/mL; type: functional, cell-based
Summary of the method: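 [3H]thymidine-prelabelled KB cells (0.5 µCi/mL, overnight, 2 h chase) treated in duplicate with compound at 5 µg/mL for 1 h. Protein-linked DNA breaks read as potassium–SDS precipitable radioactivity, given as percent of the VP-16 control set at 100%.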

Row | Compound | Relative resistance (KB [1]) | EC50 (KB [2]) [µg/mL] | EC50 (KB [3]) | Activity [4] [%] | EC50 (PC-3) [µM] | EC50 (1A9/ptx-10) [µM] | EC50 (U-87 MG) [µM] | EC50 (KB [5]) [µM] | EC50 (KB [6]) [µM] | EC50 (KB [7]) [µM] | EC50 (A549) [µM] | EC50 (MCF7) [µM] | EC50 (CAKI-1) [µM] | EC50 (HCT-8) [µM] | EC50 (1A9) [µM] | Activity [8] [%]
1 | COC(=O)[C@H](Cc1ccc(O)cc1)NC(=O)c1ccc(N[C@@H]2c3cc4c(cc3[C@@H](c3cc(OC)c(O)c(OC)c3)[C@H]3C(=O)OC[C@@H]32)OCO4)cc1 | 2.6 | 5 (≈ 7.18 µM) | 1.9 µg/mL | 76 | – | – | – | – | – | – | – | – | – | – | – | –
2 | COC(=O)[C@H](Cc1ccccc1)NC(=O)c1ccc(N[C@@H]2c3cc4c(cc3[C@@H](c3cc(OC)c(O)c(OC)c3)[C@H]3C(=O)OC[C@@H]32)OCO4)cc1 | 1.8 | 1 (≈ 1.47 µM) | 0.55 µg/mL and 1.4 µM | 226 | > 100 | 1.7 | 87.1 | 3.7 | 1.7 | 4.2 | 1.2 | 9.6 | > 100 | 3.8 | 0.36 | –
3 | COc1cc([C@@H]2c3cc4c(cc3[C@@H](Nc3ccc(C(=O)N[C@@H](Cc5c[nH]c6ccccc56)C(=O)O)cc3)[C@H]3COC(=O)[C@H]23)OCO4)cc(OC)c1O | 2 | 8 (≈ 11.3 µM) | 4 µg/mL | 7 | – | – | – | – | – | – | – | – | – | – | – | –
4 | COC(=O)[C@H](Cc1c[nH]cn1)NC(=O)c1ccc(N[C@@H]2c3cc4c(cc3[C@@H](c3cc(OC)c(O)c(OC)c3)[C@H]3C(=O)OC[C@@H]32)OCO4)cc1 | 9.6 | 2.2 (≈ 3.28 µM) | 0.23 µg/mL and 7.6 µM | 122 | > 100 | 4 | > 100 | 17.6 | 14.7 | 11.1 | 16.1 | 29.8 | > 100 | 66 | 0.69 | –
5 | COc1cc([C@@H]2c3cc4c(cc3[C@@H](Nc3ccc(C(=O)NCCc5ccccc5)cc3)[C@H]3COC(=O)[C@H]23)OCO4)cc(OC)c1O | 14 | 0.5 (≈ 0.803 µM) | 0.03 µg/mL | – | – | – | – | – | – | – | – | – | – | – | – | 227
6 | COC(=O)[C@@H](Cc1c[nH]c2ccccc12)NC(=O)c1ccc(N[C@@H]2c3cc4c(cc3[C@@H](c3cc(OC)c(O)c(OC)c3)[C@H]3C(=O)OC[C@@H]32)OCO4)cc1 | 6.2 | 0.4 (≈ 0.556 µM) | 0.06 µg/mL and 440 nM | 121 | > 100 | 0.35 | 94.3 | 0.28 | 3.5 | 54.9 | 0.63 | 3.6 | > 100 | 3.4 | 0.02 | –
7 | COC(=O)[C@H](CCSC)NC(=O)c1ccc(N[C@@H]2c3cc4c(cc3[C@@H](c3cc(OC)c(O)c(OC)c3)[C@H]3C(=O)OC[C@@H]32)OCO4)cc1 | 3 | 2.4 (≈ 3.61 µM) | 0.8 µg/mL and 1.9 µM | 295 | 82.7 | 2.1 | 45.2 | 3.3 | 5.6 | 65.3 | 2 | 9.3 | > 100 | 11.4 | 0.12 | –
8 | COc1cc([C@@H]2c3cc4c(cc3[C@@H](NC(=O)[C@H](Cc3ccc(O)cc3)NC(=O)OCc3ccccc3)[C@H]3COC(=O)[C@H]23)OCO4)cc(OC)c1O | – | – | 3.9 µM | – | 94.8 | 5 | 100 | 9 | 11.9 | > 100 | 15.9 | 17.4 | > 100 | 77.7 | 0.94 | –
9 | COc1cc([C@@H]2c3cc4c(cc3[C@@H](Nc3ccc(C(=O)N[C@@H](C)C(=O)OCc5ccccc5)cc3)[C@H]3COC(=O)[C@H]23)OCO4)cc(OC)c1O | 0.5 | 0.25 (≈ 0.367 µM) | 0.5 µg/mL and 900 nM | 210 | 3.8 | 0.2 | 8 | 1.7 | 1.4 | 10.4 | 0.7 | 1.6 | > 100 | 2.4 | 0.05 | –
10 | COc1cc([C@@H]2c3cc4c(cc3[C@@H](Nc3ccc(C(=O)N[C@H](C)C(=O)OCc5ccccc5)cc3)[C@H]3COC(=O)[C@H]23)OCO4)cc(OC)c1O | 2.5 | 0.25 (≈ 0.367 µM) | 0.1 µg/mL and 1 µM | 133 | > 100 | 1.2 | 39.9 | 1.9 | 0.67 | 3.7 | 0.47 | 2.7 | > 100 | 2.2 | 0.057 | –
11 | COc1cc([C@@H]2c3cc4c(cc3[C@@H](Nc3ccc(C(=O)NCC(=O)OCc5ccccc5)cc3)[C@H]3COC(=O)[C@H]23)OCO4)cc(OC)c1O | 0.6 | 0.3 (≈ 0.45 µM) | 0.5 µg/mL and 860 nM | 178 | > 100 | 0.78 | 16.9 | 1.3 | 2.6 | 38.9 | 0.61 | 2.3 | > 100 | 3.5 | 0.12 | –
12 | COC(=O)[C@H](Cc1ccc(O)c(O)c1)NC(=O)c1ccc(N[C@@H]2c3cc4c(cc3[C@@H](c3cc(OC)c(O)c(OC)c3)[C@H]3C(=O)OC[C@@H]32)OCO4)cc1 | 5.5 | 5.5 (≈ 7.72 µM) | 1 µg/mL | 33 | – | – | – | – | – | – | – | – | – | – | – | –
13 | COc1cc([C@@H]2c3cc4c(cc3[C@@H](Nc3ccc([N+](=O)[O-])cc3)[C@H]3COC(=O)[C@H]23)OCO4)cc(OC)c1O | 10 | 2 (≈ 3.84 µM) | 0.2 µg/mL | 244 | – | – | – | – | – | – | – | – | – | – | – | 218
14 | COC(=O)[C@H](Cc1c[nH]c2ccccc12)NC(=O)c1ccc(N[C@@H]2c3cc4c(cc3[C@@H](c3cc(OC)c(O)c(OC)c3)[C@H]3C(=O)OC[C@@H]32)OCO4)cc1 | 5 | 2.5 (≈ 3.47 µM) | 0.5 µg/mL | 58 | – | – | – | – | – | – | – | – | – | – | – | –
